Values after ≈ are worked out from the molar mass of the structure shown.
Columns and labels:
Format in all cases: functional
Streptococcus pyogenes [1] = assay: Antibacterial activity against efflux-mediated macrolide-resistance Streptococcus pyogenes 2 Finland by broth microdilution method
In short: (§1)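 MIC by CLSI broth microdilution. In the streptococcal medium, 5% horse serum replaced lysed blood. Compounds were tested as two-fold serial dilutions. Strains were first grown on Columbia agar with 5% sheep blood. The MIC was read as the lowest concentration inhibiting growth.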

Streptococcus pneumoniae [2] = assay: Antibacterial activity against efflux-mediated macrolide-resistance Streptococcus pneumoniae Ci137 by broth microdilution method; in short: as §1
Streptococcus pneumoniae [3] = assay: Antibacterial activity against inducible resistance to macrolide and constitutive resistance to lincosamide Streptococcus pneumoniae 134 GR M by broth microdilution method; in short: as §1
Haemophilus influenzae = assay: Antibacterial activity against Haemophilus influenzae ATCC 49247 by broth microdilution method
In short: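 MIC by broth microdilution following CLSI guidelines, expressed in units of lg/mL. Twofold dilutions prepared in 96-well plates. H. influenzae grown on Mueller-Hinton chocolate agar before testing.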

Streptococcus pneumoniae [4] = assay: Antibacterial activity against constitutive MLS resistance Streptococcus pneumoniae 58 by broth microdilution method; in short: as §1
Staphylococcus aureus [5] = assay: Antibacterial activity against efflux-mediated macrolide-resistance Staphylococcus aureus PK1 by broth microdilution method
In short: (§2)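 Staphylococci were grown on Mueller-Hinton agar and then tested by CLSI-guideline broth microdilution against two-fold serial dilutions of compound. The result was recorded as the minimum inhibitory concentration.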

Streptococcus pyogenes [6] = assay: Antibacterial activity against constitutive MLS resistance sStreptococcus pyogenes 166 GR-Micro by broth microdilution method; in short: as §1
Staphylococcus aureus [7] = assay: Antibacterial activity against inducible resistance to macrolide, licosamide and streptogramin Staphylococcus aureus 90256 by broth microdilution method; in short: as §2

| SMILES | MIC (Streptococcus pyogenes [1]) [µg/mL] | MIC (Streptococcus pneumoniae [2]) [µg/mL] | MIC (Streptococcus pneumoniae [3]) [µg/mL] | MIC (Haemophilus influenzae) [µg/mL] | MIC (Streptococcus pneumoniae [4]) [µg/mL] | MIC (Staphylococcus aureus [5]) [µg/mL] | MIC (Streptococcus pyogenes [6]) [µg/mL] | MIC (Staphylococcus aureus [7]) [µg/mL] |
| --- | --- | --- | --- | --- | --- | --- | --- | --- |
| CC[C@H]1OC(=O)[C@H](C)[C@@H](O[C@H]2C[C@@](C)(OC)[C@@H](OC(=O)CCNCCNc3ccc4c(=O)c(C(=O)O)cn(CC)c4c3)[C@H](C)O2)[C@H](C)[C@@H](O[C@@H]2O[C@H](C)C[C@H](N(C)C)[C@H]2O)[C@](C)(O)C[C@@H](C)CN(C)[C@H](C)[C@@H](O)[C@]1(C)O | ≤ 0.125 | ≤ 0.125 | ≤ 0.125 | 4 (≈ 3.71 µM) | ≤ 0.125 | 2 (≈ 1.85 µM) | ≤ 0.125 | 4 (≈ 3.71 µM) |
| CC[C@H]1OC(=O)[C@H](C)[C@@H](O[C@H]2C[C@@](C)(OC)[C@@H](OC(=O)CCNCCCCNc3ccc4c(=O)c(C(=O)O)cn(CC)c4c3)[C@H](C)O2)[C@H](C)[C@@H](O[C@@H]2O[C@H](C)C[C@H](N(C)C)[C@H]2O)[C@](C)(O)C[C@@H](C)CN(C)[C@H](C)[C@@H](O)[C@]1(C)O | 8 (≈ 7.23 µM) | 1 (≈ 0.904 µM) | 8 (≈ 7.23 µM) | > 32 | 2 (≈ 1.81 µM) | 4 (≈ 3.62 µM) | 8 (≈ 7.23 µM) | > 32 |
| CC[C@H]1OC(=O)[C@H](C)[C@@H](O[C@H]2C[C@@](C)(OC)[C@@H](O)[C@H](C)O2)[C@H](C)[C@@H](O[C@@H]2O[C@H](C)C[C@H](N(C)C)[C@H]2O)[C@](C)(OC)C[C@@H](C)C(=O)[C@H](C)[C@@H](O)[C@]1(C)O [CLARITHROMYCIN] | 4 (≈ 5.35 µM) | 4 (≈ 5.35 µM) | > 64 | 8 (≈ 10.7 µM) | > 16 | > 64 | > 16 | > 64 |
| CC[C@H]1OC(=O)[C@H](C)[C@@H](O[C@H]2C[C@@](C)(OC)[C@@H](OC(=O)CCNCCCCNc3ccc4c(=O)c(C(=O)O)cn(C)c4c3)[C@H](C)O2)[C@H](C)[C@@H](O[C@@H]2O[C@H](C)C[C@H](N(C)C)[C@H]2O)[C@](C)(O)C[C@@H](C)NC(=O)[C@H](C)[C@@H](O)[C@]1(C)O | 8 (≈ 7.32 µM) | 4 (≈ 3.66 µM) | 16 (≈ 14.6 µM) | > 32 | 32 (≈ 29.3 µM) | 16 (≈ 14.6 µM) | 32 (≈ 29.3 µM) | > 32 |
| CC[C@H]1OC(=O)[C@H](C)[C@@H](O[C@H]2C[C@@](C)(OC)[C@@H](OC(=O)CCNCCNc3cc4c(cc3F)c(=O)c(C(=O)O)cn4C3CC3)[C@H](C)O2)[C@H](C)[C@@H](O[C@@H]2O[C@H](C)C[C@H](N(C)C)[C@H]2O)[C@](C)(O)C[C@@H](C)CN(C)[C@H](C)[C@@H](O)[C@]1(C)O | 1 (≈ 0.902 µM) | 0.25 (≈ 0.226 µM) | 1 (≈ 0.902 µM) | 2 (≈ 1.8 µM) | 0.25 (≈ 0.226 µM) | 0.5 (≈ 0.451 µM) | 2 (≈ 1.8 µM) | 0.5 (≈ 0.451 µM) |
| CC[C@H]1OC(=O)[C@H](C)[C@@H](O[C@H]2C[C@@](C)(OC)[C@@H](OC(=O)CCNCCNc3cc4c(cc3F)c(=O)c(C(=O)O)cn4C3CC3)[C@H](C)O2)[C@H](C)[C@@H](O[C@@H]2O[C@H](C)C[C@H](N(C)C)[C@H]2O)[C@](C)(O)C[C@@H](C)C(=O)[C@H](C)[C@@H](O)[C@]1(C)O | ≤ 0.125 | ≤ 0.125 | 0.25 (≈ 0.229 µM) | 8 (≈ 7.32 µM) | ≤ 0.125 | 0.5 (≈ 0.457 µM) | 0.5 (≈ 0.457 µM) | 4 (≈ 3.66 µM) |
| CC[C@H]1OC(=O)[C@H](C)[C@@H](O[C@H]2C[C@@](C)(OC)[C@@H](O)[C@H](C)O2)[C@H](C)[C@@H](O[C@@H]2O[C@H](C)C[C@H](N(C)C)[C@H]2O)[C@](C)(O)C[C@@H](C)CN(C)[C@H](C)[C@@H](O)[C@]1(C)O [AZITHROMYCIN] | 8 (≈ 10.7 µM) | 8 (≈ 10.7 µM) | > 64 | 1 (≈ 1.34 µM) | > 64 | > 64 | > 64 | > 64 |
| CC[C@H]1OC(=O)[C@H](C)[C@@H](O[C@H]2C[C@@](C)(OC)[C@@H](OC(=O)CCNCCCCNc3ccc4c(=O)c(C(=O)O)cn(C)c4c3)[C@H](C)O2)[C@H](C)[C@@H](O[C@@H]2O[C@H](C)C[C@H](N(C)C)[C@H]2O)[C@](C)(O)C[C@@H](C)C(=O)[C@H](C)[C@@H](O)[C@]1(C)O | 0.25 (≈ 0.232 µM) | 4 (≈ 3.71 µM) | 2 (≈ 1.86 µM) | > 32 | 4 (≈ 3.71 µM) | 4 (≈ 3.71 µM) | 16 (≈ 14.9 µM) | > 32 |
| CC[C@H]1OC(=O)[C@H](C)[C@@H](O[C@H]2C[C@@](C)(OC)[C@@H](OC(=O)CCNCCNc3ccc4c(=O)c(C(=O)O)cn(C5CC5)c4c3)[C@H](C)O2)[C@H](C)[C@@H](O[C@@H]2O[C@H](C)C[C@H](N(C)C)[C@H]2O)[C@](C)(O)C[C@@H](C)CN(C)[C@H](C)[C@@H](O)[C@]1(C)O | ≤ 0.125 | ≤ 0.125 | ≤ 0.125 | 4 (≈ 3.67 µM) | ≤ 0.125 | 1 (≈ 0.917 µM) | ≤ 0.125 | 2 (≈ 1.83 µM) |
| CC[C@H]1OC(=O)[C@H](C)[C@@H](O[C@H]2C[C@@](C)(OC)[C@@H](OC(=O)CCNCCCCNc3ccc4c(=O)c(C(=O)O)cn(CC)c4c3)[C@H](C)O2)[C@H](C)[C@@H](O[C@@H]2O[C@H](C)C[C@H](N(C)C)[C@H]2O)[C@](C)(O)C[C@@H](C)NC(=O)[C@H](C)[C@@H](O)[C@]1(C)O | 8 (≈ 7.23 µM) | 2 (≈ 1.81 µM) | 8 (≈ 7.23 µM) | > 32 | 16 (≈ 14.5 µM) | 8 (≈ 7.23 µM) | 32 (≈ 28.9 µM) | > 32 |
| CC[C@H]1OC(=O)[C@H](C)[C@@H](O[C@H]2C[C@@](C)(OC)[C@@H](OC(=O)CCN(C)CCNc3cc4c(cc3F)c(=O)c(C(=O)O)cn4C3CC3)[C@H](C)O2)[C@H](C)[C@@H](O[C@@H]2O[C@H](C)C[C@H](N(C)C)[C@H]2O)[C@](C)(O)C[C@@H](C)CN(C)[C@H](C)[C@H]2OC(=O)O[C@@]21C | ≤ 0.125 | ≤ 0.125 | 2 (≈ 1.74 µM) | 8 (≈ 6.97 µM) | 1 (≈ 0.871 µM) | 2 (≈ 1.74 µM) | 16 (≈ 13.9 µM) | 4 (≈ 3.48 µM) |
| CC[C@H]1OC(=O)[C@H](C)[C@@H](O[C@H]2C[C@@](C)(OC)[C@@H](OC(=O)CCN(C)CCNc3cc4c(cc3F)c(=O)c(C(=O)O)cn4C3CC3)[C@H](C)O2)[C@H](C)[C@@H](O[C@@H]2O[C@H](C)C[C@H](N(C)C)[C@H]2O)[C@](C)(O)C[C@@H](C)CN(C)[C@H](C)[C@@H](O)[C@]1(C)O | ≤ 0.125 | ≤ 0.125 | 0.25 (≈ 0.223 µM) | 4 (≈ 3.56 µM) | 0.25 (≈ 0.223 µM) | 1 (≈ 0.891 µM) | 2 (≈ 1.78 µM) | 2 (≈ 1.78 µM) |
| CC[C@H]1OC(=O)[C@H](C)[C@@H](O[C@H]2C[C@@](C)(OC)[C@@H](OC(=O)CCN(C)CCNc3ccc4c(c3)c(=O)c(C(=O)O)cn4C3CC3)[C@H](C)O2)[C@H](C)[C@@H](O[C@@H]2O[C@H](C)C[C@H](N(C)C)[C@H]2O)[C@](C)(O)C[C@@H](C)CN(C)[C@H](C)[C@@H](O)[C@]1(C)O | 0.5 (≈ 0.453 µM) | ≤ 0.125 | 0.25 (≈ 0.226 µM) | 4 (≈ 3.62 µM) | ≤ 0.125 | 1 (≈ 0.905 µM) | ≤ 0.125 | 1 (≈ 0.905 µM) |
| CC[C@H]1OC(=O)[C@H](C)[C@@H](O[C@H]2C[C@@](C)(OC)[C@@H](OC(=O)CCNCCNc3ccc4c(=O)c(C(=O)O)cn(C5CC5)c4c3)[C@H](C)O2)[C@H](C)[C@@H](O[C@@H]2O[C@H](C)C[C@H](N(C)C)[C@H]2O)[C@](C)(O)C[C@@H](C)C(=O)[C@H](C)[C@@H](O)[C@]1(C)O | ≤ 0.125 | ≤ 0.125 | ≤ 0.125 | 2 (≈ 1.86 µM) | ≤ 0.125 | 8 (≈ 7.44 µM) | ≤ 0.125 | 8 (≈ 7.44 µM) |
| CC[C@H]1OC(=O)[C@H](C)[C@@H](O[C@H]2C[C@@](C)(OC)[C@@H](OC(=O)CCNCCNc3ccc4c(=O)c(C(=O)O)cn(C)c4c3)[C@H](C)O2)[C@H](C)[C@@H](O[C@@H]2O[C@H](C)C[C@H](N(C)C)[C@H]2O)[C@](C)(O)C[C@@H](C)CN(C)[C@H](C)[C@@H](O)[C@]1(C)O | ≤ 0.125 | ≤ 0.125 | ≤ 0.125 | 8 (≈ 7.52 µM) | ≤ 0.125 | 2 (≈ 1.88 µM) | ≤ 0.125 | 4 (≈ 3.76 µM) |
| CC[C@H]1OC(=O)[C@H](C)[C@@H](O[C@H]2C[C@@](C)(OC)[C@@H](OC(=O)CCNCCCCNc3ccc4c(=O)c(C(=O)O)cn(C)c4c3)[C@H](C)O2)[C@H](C)[C@@H](O[C@@H]2O[C@H](C)C[C@H](N(C)C)[C@H]2O)[C@](C)(O)C[C@@H](C)CN(C)[C@H](C)[C@@H](O)[C@]1(C)O | 4 (≈ 3.66 µM) | 2 (≈ 1.83 µM) | 32 (≈ 29.3 µM) | 16 (≈ 14.6 µM) | 32 (≈ 29.3 µM) | 8 (≈ 7.32 µM) | 8 (≈ 7.32 µM) | > 64 |
| CC[C@H]1OC(=O)[C@H](C)[C@@H](O[C@H]2C[C@@](C)(OC)[C@@H](OC(=O)CCN(C)CCNc3cc4c(=O)c(C(=O)O)cn(C5CC5)c4cc3Cl)[C@H](C)O2)[C@H](C)[C@@H](O[C@@H]2O[C@H](C)C[C@H](N(C)C)[C@H]2O)[C@](C)(O)C[C@@H](C)CN(C)[C@H](C)[C@@H](O)[C@]1(C)O | ≤ 0.125 | ≤ 0.125 | ≤ 0.125 | 1 (≈ 0.878 µM) | ≤ 0.125 | 0.5 (≈ 0.439 µM) | ≤ 0.125 | 0.5 (≈ 0.439 µM) |

From ChEMBL document CHEMBL1221233, “4''-O-(omega-Quinolylamino-alkylamino)propionyl derivatives of selected macrolides with the activity against the key erythromycin resistant respiratory pathogens” (2010)
